Test system: HEK-293T
Assay: Multiplex assay against HEK293T
Assay type: toxicity, cell-based
Conditions: human
Outline: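 Phenotypes for tubulin, mitochondrial mass and membrane permeability are expressed as per cents of healthy-nucleus cells. Cells were stained live at seeding with Hoechst33342, BioTracker Green Microtubule Cytoskeleton Dye, MitoTracker Red and Annexin V Alexa Fluor 680, then imaged after compound addition on a CQ1 microscope at 37°C and 5% CO2. Machine-learning gating in CellPathfinder separated Hoechst high-intensity objects from normal cells, divided normal cells by nuclear state (healthy, pyknosed, fragmented) and divided pyknosed cells into mitotic or apoptotic.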

[1] = 12 h, 1 µM, compound concentration 1 uM, replicate 1
[2] = 12 h, 1 µM, compound concentration 1 uM, replicate 2
[3] = 12 h, 10 µM, compound concentration 10 uM, replicate 1
[4] = 12 h, 10 µM, compound concentration 10 uM, replicate 2
[5] = 24 h, 1 µM, compound concentration 1 uM, replicate 1
[6] = 24 h, 1 µM, compound concentration 1 uM, replicate 2
[7] = 24 h, 10 µM, compound concentration 10 uM, replicate 1
[8] = 24 h, 10 µM, compound concentration 10 uM, replicate 2
[9] = 48 h, 1 µM, compound concentration 1 uM, replicate 1
[10] = 48 h, 1 µM, compound concentration 1 uM, replicate 2
[11] = 48 h, 10 µM, compound concentration 10 uM, replicate 1
[12] = 48 h, 10 µM, compound concentration 10 uM, replicate 2

`Nc1nc(CC(=O)Nc2ccc(CCNC[C@H](O)c3ccccc3)cc2)cs1` [MIRABEGRON] was tested, and the “Population Apoptotic (%)” value [1] was 22%, the “Population Fragmented Nuclei (%)” value [1] was 5% and the “Population Healthy Nuclei (%)” value [1] was 84%. The “Population Hoechst High Intensity Objects (%)” value [1] was 5%, the “Population Membrane Permeable-Phenotype (%)” value [1] was 0% and the “Population Mitochondria Different-Phenotype (%)” value [1] was 45%. The “Population Mitotic Cells (%)” value [1] was 77%, the “Population Normal (%)” value [1] was 94% and the “Population Pyknosed Nuclei (%)” value [1] was 10%. For the same compound, the “Population Tubulin-Different-Phenotype (%)” value [1] was 19%, the “Total Cell Count” value [1] was 455 and the “Population Apoptotic (%)” value [2] was 55%. For the same compound, the “Population Fragmented Nuclei (%)” value [2] was 8%, the “Population Healthy Nuclei (%)” value [2] was 80% and the “Population Mitochondria Different-Phenotype (%)” value [2] was 56%. The “Population Mitotic Cells (%)” value [2] was 44%, the “Population Pyknosed Nuclei (%)” value [2] was 11% and the “Total Cell Count” value [2] was 332. The “Population Apoptotic (%)” value [3] was 32%, the “Population Fragmented Nuclei (%)” value [3] was 5% and the “Population Healthy Nuclei (%)” value [3] was 77%. The “Population Hoechst High Intensity Objects (%)” value [3] was 7%, the “Population Membrane Permeable-Phenotype (%)” value [3] was 0% and the “Population Mitochondria Different-Phenotype (%)” value [3] was 51%. The “Population Mitotic Cells (%)” value [3] was 67%, the “Population Normal (%)” value [3] was 92% and the “Population Pyknosed Nuclei (%)” value [3] was 17%. For the same compound, the “Population Tubulin-Different-Phenotype (%)” value [3] was 41%, the “Total Cell Count” value [3] was 423 and the “Population Apoptotic (%)” value [4] was 44%. The “Population Fragmented Nuclei (%)” value [4] was 11%, the “Population Healthy Nuclei (%)” value [4] was 74% and the “Population Hoechst High Intensity Objects (%)” value [4] was 8%. For the same compound, the “Population Mitochondria Different-Phenotype (%)” value [4] was 64%, the “Population Mitotic Cells (%)” value [4] was 56% and the “Population Normal (%)” value [4] was 91%. The “Population Pyknosed Nuclei (%)” value [4] was 14%, the “Population Tubulin-Different-Phenotype (%)” value [4] was 29% and the “Total Cell Count” value [4] was 388. For the same compound, the “Population Apoptotic (%)” value [5] was 28%, the “Population Fragmented Nuclei (%)” value [5] was 10% and the “Population Healthy Nuclei (%)” value [5] was 80%. The “Population Hoechst High Intensity Objects (%)” value [5] was 2%, the “Population Membrane Permeable-Phenotype (%)” value [5] was 0% and the “Population Mitochondria Different-Phenotype (%)” value [5] was 30%. The “Population Mitotic Cells (%)” value [5] was 71%, the “Population Normal (%)” value [5] was 97% and the “Population Pyknosed Nuclei (%)” value [5] was 9%. For the same compound, the “Population Tubulin-Different-Phenotype (%)” value [5] was 14%, the “Total Cell Count” value [5] was 635 and the “Population Apoptotic (%)” value [6] was 27%. For the same compound, the “Population Fragmented Nuclei (%)” value [6] was 8%, the “Population Healthy Nuclei (%)” value [6] was 83% and the “Population Hoechst High Intensity Objects (%)” value [6] was 3%. The “Population Mitochondria Different-Phenotype (%)” value [6] was 41%, the “Population Mitotic Cells (%)” value [6] was 72% and the “Population Normal (%)” value [6] was 96%. For the same compound, the “Population Pyknosed Nuclei (%)” value [6] was 7%, the “Population Tubulin-Different-Phenotype (%)” value [6] was 13% and the “Total Cell Count” value [6] was 390. The “Population Apoptotic (%)” value [7] was 31%, the “Population Fragmented Nuclei (%)” value [7] was 8% and the “Population Healthy Nuclei (%)” value [7] was 77%. The “Population Hoechst High Intensity Objects (%)” value [7] was 4%, the “Population Membrane Permeable-Phenotype (%)” value [7] was 0% and the “Population Mitochondria Different-Phenotype (%)” value [7] was 32%. For the same compound, the “Population Mitotic Cells (%)” value [7] was 68%, the “Population Normal (%)” value [7] was 95% and the “Population Pyknosed Nuclei (%)” value [7] was 13%. The “Population Tubulin-Different-Phenotype (%)” value [7] was 23%, the “Total Cell Count” value [7] was 552 and the “Population Apoptotic (%)” value [8] was 35%. For the same compound, the “Population Fragmented Nuclei (%)” value [8] was 9%, the “Population Healthy Nuclei (%)” value [8] was 82% and the “Population Hoechst High Intensity Objects (%)” value [8] was 5%. The “Population Mitochondria Different-Phenotype (%)” value [8] was 49%, the “Population Mitotic Cells (%)” value [8] was 64% and the “Population Normal (%)” value [8] was 94%. The “Population Pyknosed Nuclei (%)” value [8] was 7%, the “Total Cell Count” value [8] was 524 and the “Population Apoptotic (%)” value [9] was 18%. For the same compound, the “Population Fragmented Nuclei (%)” value [9] was 13%, the “Population Healthy Nuclei (%)” value [9] was 80% and the “Population Hoechst High Intensity Objects (%)” value [9] was 1%. For the same compound, the “Population Membrane Permeable-Phenotype (%)” value [9] was 1%, the “Population Mitochondria Different-Phenotype (%)” value [9] was 14% and the “Population Mitotic Cells (%)” value [9] was 81%. The “Population Normal (%)” value [9] was 98%, the “Population Pyknosed Nuclei (%)” value [9] was 5% and the “Population Tubulin-Different-Phenotype (%)” value [9] was 10%. For the same compound, the “Total Cell Count” value [9] was 1141, the “Population Apoptotic (%)” value [10] was 28% and the “Population Fragmented Nuclei (%)” value [10] was 17%. The “Population Healthy Nuclei (%)” value [10] was 76%, the “Population Hoechst High Intensity Objects (%)” value [10] was 0% and the “Population Mitochondria Different-Phenotype (%)” value [10] was 21%. For the same compound, the “Population Mitotic Cells (%)” value [10] was 71%, the “Population Normal (%)” value [10] was 99% and the “Total Cell Count” value [10] was 662. For the same compound, the “Population Apoptotic (%)” value [11] was 26%, the “Population Fragmented Nuclei (%)” value [11] was 12% and the “Population Healthy Nuclei (%)” value [11] was 78%. For the same compound, the “Population Hoechst High Intensity Objects (%)” value [11] was 3%, the “Population Membrane Permeable-Phenotype (%)” value [11] was 0% and the “Population Mitochondria Different-Phenotype (%)” value [11] was 25%. For the same compound, the “Population Mitotic Cells (%)” value [11] was 73%, the “Population Normal (%)” value [11] was 96% and the “Population Pyknosed Nuclei (%)” value [11] was 8%. For the same compound, the “Population Tubulin-Different-Phenotype (%)” value [11] was 16%, the “Total Cell Count” value [11] was 818 and the “Population Apoptotic (%)” value [12] was 28%. The “Population Healthy Nuclei (%)” value [12] was 80%, the “Population Hoechst High Intensity Objects (%)” value [12] was 2% and the “Population Mitochondria Different-Phenotype (%)” value [12] was 30%. For the same compound, the “Population Mitotic Cells (%)” value [12] was 71%, the “Population Normal (%)” value [12] was 97% and the “Population Pyknosed Nuclei (%)” value [12] was 6%. For the same compound, the “Population Tubulin-Different-Phenotype (%)” value [12] was 15% and the “Total Cell Count” value [12] was 750.
